Laboratory results published in ChEMBL document CHEMBL1122583, “Structure-activity relationships among DNA gyrase inhibitors. Synthesis and biological evaluation of 1,2-dihydro-4, 4-dimethyl-1-oxo-2-naphthalenecarboxylic acids as 1-carba bioisosteres of oxolinic acid” (1984).
In brackets after ≈: the same amount, converted by molar mass.

Assays:
Candida albicans = test: In vitro antifungal activity against Candida albicans (ATCC 10231); format: functional
Nucleic Acid = test: In vitro DNA gyrase inhibition activity; format: nucleic-acid assay
In short: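 DNA gyrase holoenzyme, purified using a heparin-Sepharose affinity column in place of the DEAE-cellulose step. Supercoiling of relaxed ColE1 plasmid was run on 1% agarose horizontal gels. Relaxed and supercoiled bands were quantified by densitometry of photographic negatives. Because inhibition is noncompetitive, Ki was taken as the concentration giving 50% inhibition of supercoil band formation.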

Escherichia coli = test: In vitro antifungal activity against Escherichia coli (ATCC 9637); format: functional
Klebsiella pneumoniae = test: In vitro antifungal activity against Klebsiella pneumoniae AD (ATCC 10031); format: functional
[1] = system: Mycolicibacterium smegmatis; test: In vitro antifungal activity against Mycobacterium smegmatis (ATCC 607); format: functional
[2] = system: Salmonella enterica subsp. enterica serovar Gallinarum; test: In vitro antifungal activity against Salmonella gallinarum (ATCC 9184); format: functional
Staphylococcus aureus = test: In vitro antifungal activity against Staphylococcus aureus (ATCC 13709); format: functional

## CC1(C)C=C(C(=O)O)C(=O)c2cc3c(cc21)CCO3
Candida albicans
  MIC: > 500 µg/mL
Nucleic Acid
  Ki (concentration giving 50% inhibition of gyrase supercoiling): 300 µg/mL
Escherichia coli
  MIC: > 500 µg/mL
Klebsiella pneumoniae
  MIC: > 500 µg/mL
[1]
  MIC: 500 µg/mL (≈ 1940 µM)
[2]
  MIC: 500 µg/mL (≈ 1940 µM)
Staphylococcus aureus
  MIC: 500 µg/mL (≈ 1940 µM)

## CC1(C)C=C(C(=O)O)C(=O)c2cc3c(cc21)OCO3
Candida albicans
  MIC: > 500 µg/mL
Nucleic Acid
  Ki (concentration giving 50% inhibition of gyrase supercoiling): 300 µg/mL
Escherichia coli
  MIC: > 500 µg/mL
Klebsiella pneumoniae
  MIC: > 500 µg/mL
[1]
  MIC: 500 µg/mL (≈ 1920 µM)
[2]
  MIC: 500 µg/mL (≈ 1920 µM)
Staphylococcus aureus
  MIC: 500 µg/mL (≈ 1920 µM)

## CC1(C)C=C(C(=O)O)C(=O)c2ccccc21
Candida albicans
  MIC: > 250 µg/mL
Nucleic Acid
  Ki (concentration giving 50% inhibition of gyrase supercoiling): 2000 µg/mL
Escherichia coli
  MIC: > 250 µg/mL
Klebsiella pneumoniae
  MIC: > 250 µg/mL
[1]
  MIC: 50 µg/mL (≈ 231 µM)
[2]
  MIC: 50 µg/mL (≈ 231 µM)
Staphylococcus aureus
  MIC: 6.25 µg/mL (≈ 28.9 µM)

## CC1(C)C=C(C(=O)O)C(=O)c2ccc3c(c21)OCC3
Candida albicans
  MIC: > 100 µg/mL
Nucleic Acid
  Ki (concentration giving 50% inhibition of gyrase supercoiling): 300 µg/mL
Escherichia coli
  MIC: > 100 µg/mL
Klebsiella pneumoniae
  MIC: > 100 µg/mL
[1]
  MIC: > 100 µg/mL
[2]
  MIC: > 100 µg/mL
Staphylococcus aureus
  MIC: > 100 µg/mL

## COc1cc2c(cc1OC)C(C)(C)C=C(C(=O)O)C2=O
Candida albicans
  MIC: > 100 µg/mL
Nucleic Acid
  Ki (concentration giving 50% inhibition of gyrase supercoiling): > 1000 µg/mL
Escherichia coli
  MIC: > 100 µg/mL
Klebsiella pneumoniae
  MIC: > 100 µg/mL
[1]
  MIC: > 100 µg/mL
[2]
  MIC: > 100 µg/mL
Staphylococcus aureus
  MIC: > 100 µg/mL

## CCn1cc(C(=O)O)c(=O)c2cc3c(cc21)OCO3 [OXOLINIC ACID]
Candida albicans
  MIC: > 100 µg/mL
Escherichia coli
  MIC: 0.78 µg/mL (≈ 2.99 µM)
Klebsiella pneumoniae
  MIC: < 0.1 µg/mL
[1]
  MIC: 50 µg/mL (≈ 191 µM)
[2]
  MIC: 0.78 µg/mL (≈ 2.99 µM)
Staphylococcus aureus
  MIC: 3.13 µg/mL (≈ 12 µM)

## CCn1cc(C(=O)O)c(=O)c2ccc(C)nc21 [NALIDIXIC ACID]
Candida albicans
  MIC: > 100 µg/mL
Escherichia coli
  MIC: 12.5 µg/mL (≈ 53.8 µM)
Klebsiella pneumoniae
  MIC: 3.13 µg/mL (≈ 13.5 µM)
[1]
  MIC: > 100 µg/mL
[2]
  MIC: 12.5 µg/mL (≈ 53.8 µM)
Staphylococcus aureus
  MIC: 100 µg/mL (≈ 431 µM)
